Starred links: 1 amine or outer side, 2 acyl side, 3 side chain; linkers in the order of their positions; H or OH if unused. Positions of bridges follow the written chain, without caps; N, C: chain ends. Non-standard residues stand in square brackets, D forms with d. Primed or numbered codes have the meaning given here. *: point of attachment. PEG2′ = PEG2 (Ebes) spacer between FITC and the peptide N-terminus, O=C(CCC(=O)[*:2])NCCOCCOCCN[*:1]; FITC = O=C1OC2(c3ccc(O)cc3Oc3cc(O)ccc32)c2ccc(NC(=S)*)cc21; Phe(3,5-F2) = N[C@@H](Cc1cc(F)cc(F)c1)C(=O)O; Hyp = O=C(O)[C@@H]1C[C@@H](O)CN1
Assays:
[1] = on-bead flow cytometry binding to healthy plasma exosomes; parameters: species or system human; settings: exosomes isolated by ultracentrifugation
Procedure, shortened: (§1)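 Exosomes were isolated by ultracentrifugation: Jurkat EV-depleted culture supernatant, or whole plasma from three healthy donors. Spins were 300 × g, 2,000 × g and 10,000 × g, then twice 100,000 × g for 2 hr at 4°C. Exosomes (10 μg protein) were labeled overnight with FITC-PEG peptide or scrambled analogue (1 μL of 5 mM). Free peptide was removed by 3000 Da spin column. Samples were adsorbed to 3.9 μm aldehyde/sulfate latex beads for flow cytometry. Triplicates, ≥10,000 beads each.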

Jurkat tumor cells = assay: flow cytometry binding to Jurkat cells; type: cell-based, human; settings: α4β1-expressing; data not shown
Procedure, shortened: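 Jurkat cells were grown in RPMI 1640 with 10% FBS and penicillin/streptomycin (37°C, 5% CO2). Cells were incubated 30 min in 3% FBS/PBS with FITC-PEG-labeled peptide or scrambled analogue at 1 μM; anti-α3-FITC was used at 1 μg per million cells. Cells were washed thrice and resuspended in 3% FBS with 1% sodium azide. Three replicates, ≥10,000 gated cells each.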

[2] = on-bead flow cytometry binding to Jurkat exosomes; parameters: species or system human; settings: α4β1-expressing, data not shown
Procedure, shortened: as §1

| Substance | binding to healthy human plasma exosomes [1] | binding to Jurkat cells (Jurkat tumor cells) | binding to Jurkat exosomes [2] |
| --- | --- | --- | --- |
| [cGd-Hyp-Phe(3,5-diF)-G-NcR] (disulfide) [scr-LXY30] | limited binding |  |  |
| scr-LXY30-Fl: scr-LXY30 labeled with fluorescein isothiocyanate dye via PEG2 spacer at the peptide N-terminus ({FITC-PEG2′}-[dC]G[dD][Hyp][Phe(3,5-F2)]GN[dC]R-NH2; disulfide 1-8) | did not exhibit significant binding | minimal extent | minimal extent |

Source: article PMC6001286 (Advanced biosystems, 2017)
